HKDC1 inhibitor – blocks human hexokinase HKDC1 activity; Q2TB90; recombinant HKDC1, G6PDH/diaphorase resazurin coupled fluorescence; inhibition, % at 20 µM; hit rate 0.16% among 340,000; AID 493160;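 active = inhibition above about 35% when tested at 20 µM, limit read from the data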;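 also: plate controls were DMSO wells with enzyme for no effect and DMSO wells lacking enzyme for full effect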
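Assay system: recombinant HKDC1 hexokinase; detection: coupled resazurin fluorescence, excitation 525 nm, emission 613 nm; benchmarks: DMSO-plus-enzyme-mix negative control, buffer-substituted positive control; compound dosing: single 20 µM dose; schedule: 90 min at room temperature in dark; also added: glucose plus 1 mM ATP as hexokinase substrates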
G6PDH CS – counter-screen for G6PDH assay hits: L. mesenteroides G6PDH inhibition; inhibition, % at 5 µM; hit rate 0.12% among 200,000; AID 1020; Purified L. mesenteroides G6PDH, diaphorase/resazurin coupled fluorescence, 45 min; in the data active = inhibition above about 50%
Diaphorase act – counter-screen for diaphorase-based assays: diaphorase activators and chemical reducers; hit rate 0.005% among 190,000; Diaphorase/resazurin coupled assay, resorufin fluorescence, 16 min; stronger effect = higher value; 1 = vehicle wells, 0 = NADH-free wells; activation factor at 20 µM;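 active = diaphorase activity raised at least twofold by the compound at 20 µM; inactive = activation factor below 2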
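Assay system: bacterial diaphorase enzyme (C. kluyveri) / Input: enzyme 0.07 U/mL final / Medium: 50 mM HEPES pH 7.4 with 4.542 mM MgCl2, 0.005% Tween 20 / Doses: single compound dose of 20 µM, 1% DMSO final / Incubation: 16 min enzyme reaction, ambient temperature / Signal: fluorescence, excitation 544 nm and emission 590 nm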
Diaphorase inh – counter-screen for diaphorase-based assays: diaphorase inhibitors and chemical oxidizers | inhibition, % at 20 µM | diaphorase resazurin-to-resorufin fluorescence, NADH, 16 min; bacterial (C. kluyveri) enzyme, not human | hit rate 0.69% among 190,000;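 active = primary screen inhibition at 20 µM above a set limit, cut at about 50% in these data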;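 also: plate controls were DMSO with full reaction for no effect and wells lacking NADH for full effect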
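System: Bacterial diaphorase enzyme (C. kluyveri) | Incubation: 16-min room-temperature incubation before reading | Benchmarks: No-NADH positive control and DMSO neutral control | Measured by: Resorufin fluorescence 544/590 nm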
PfG6PD inh – PfG6PD (Plasmodium falciparum) enzyme inhibition. inhibition, % at 20 µM. hit rate 0.78% among 350,000. PfGluPho enzyme, NADPH resazurin-diaphorase fluorescence;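 active = inhibition reaching at least a set limit at 20 µM in the primary screen, cut at about 59% in these data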;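 also: 0% = DMSO wells with substrate and 100% = DMSO wells lacking glucose-6-phosphate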
* hit, by the source's call; . = no result given. Shown are actives, neighbours in structure and some others; about 1.3% of the full set was active somewhere.

SMILES | HKDC1 inhibitor | G6PDH CS | Diaphorase act | Diaphorase inh | PfG6PD inh
Cc1ccc(-n2c(O)c(C=Nc3ccccc3-c3n[nH]c(=S)[nH]c3=O)c3ccccc3c2=O)cc1C | 20 | 3 | 0.2 | 76* | -22
CCOC(=O)[C@H]1[C@H]2COc3cc(OC)ccc3[C@@H]2N2C(=O)c3cc(OC)c(OC)cc3NC(=O)[C@@]12C | -2 | . | . | . | 14
NNC(=O)CNc1ccccc1Cl | -3 | 3 | 0.5 | 54* | -9
COc1ccc2c(C(=O)c3ccc(Cl)cc3)n(CCCC(N)=O)[n+]([O-])c2c1 | 1 | . | . | . | 4
O=C(CSc1ccc(-c2ccccn2)nn1)c1ccc(F)cc1 | -1 | -3 | 0.4 | 58* | 13
O=C1c2c(O)cc(O)cc2O[C@H](c2ccc(O)c(O)c2)[C@@H]1O | . | 36 | 0.5 | 54* | .
CCCOC(=O)N[C@@H]1C(=O)N2C(C(=O)OCCC)=C(C)CS[C@H]12 | 4 | . | . | . | 6
COC(=O)C1=C(C)NC(C)=C(C(=O)OC)C1c1ccccc1[N+](=O)[O-] | -6 | 25 | 0.6 | 45 | 75*
CCOC(=O)C1CCN(S(=O)(=O)Cc2ccccc2)CC1 | 4 | 51* | 1.1 | -15 | -10
O=C(O)c1cccc(NC(=S)N/N=C/c2ccccc2OCc2cccc(Br)c2)c1 | 7 | -6 | 0.4 | 57* | -28
CCN(CC)S(=O)(=O)c1cccc(-c2n[nH]c(=S)n2/N=C/c2ccc(OC)cc2)c1 | -2 | 6 | 0.2 | 78* | 9
CCN1CCN(C(=S)c2ccc(Cl)cc2)CC1 | -2 | 2 | 0.8 | 18 | 81*
O=C(O)c1cccc(NC(=S)N/N=C/c2ccccc2OCc2ccc(Br)cc2)c1 | -1 | -2 | 0.5 | 51* | 10
O=C1NC(=O)/C(=C/c2cccc3ccccc23)S1 | 6 | . | . | . | -30
O=C1c2cccc3c(N4CCCCC4)ccc(c23)C(=O)N1c1cccc(O)c1 | 22 | 8 | 0.4 | 60* | -1
Cc1ccc(Nc2nc(-c3ccc(O)c(O)c3)cs2)nc1 | -3 | 24 | 0.2 | 83* | 39
C=CCn1c2ccccc2c2nnc(SCCCn3c(=O)[nH]c4ccccc43)nc21 | 32 | -26 | 0.4 | 57* | 42
CC(=O)c1ccc(NC(=O)c2noc(C)c2[N+](=O)[O-])cc1 | -6 | . | . | . | -9
COc1cc(OC)c(OC)cc1CN1CCN(S(=O)(=O)c2ccc(NC(C)=O)cc2)CC1 | 23 | 32 | 0.5 | 52* | -9
CCOc1cc2c(cc1OCC)CN(C(=O)c1cccc(S(=O)(=O)N3CCCC3)c1)CC2 | -3 | . | . | . | 0
CC(=O)N(Cc1ccc(F)cc1)C1=C(NCCc2ccccc2)C(=O)c2ccccc2C1=O | 21 | 50* | 0.5 | 49 | 49
NC(=S)N=Nc1c(O)[nH]c2ccc(F)cc12 | 9 | 6 | 0.9 | 14 | -10
Cc1ccc(C)c(N2N=C(C(=O)OCC(=O)N(C)c3ccccc3)CCC2=O)c1 | -1 | . | . | . | 4
COCCN(Cc1nnc(-c2cccs2)o1)C(=O)CN1C(=O)NC2(CCCCC2)C1=O | -8 | . | . | . | -14
CCCCN(CC)C(=O)CSc1nc2n[nH]c(C)c2c(=N)n1-c1cccc(C)c1 | 3 | 11 | 0.3 | 66* | 5
SMILES | HKDC1 inhibitor | G6PDH CS | Diaphorase act | Diaphorase inh | PfG6PD inh
CCn1c(C)c(C(C)=O)c(NCc2ccccc2)nc1=S | -2 | 8 | 0.5 | 52* | -8
COc1ccc2[nH]c(=O)c(C(c3nnnn3CC3CCCO3)N3CCc4ccccc4C3)cc2c1 (stereo not drawn) | 8 | 5 | 0.5 | 52* | 3
CCc1ccc(-n2c(C)cc(/C=N/NC(=O)c3ccncc3)c2C)cc1 | -4 | 15 | 0.2 | 84* | 27
CCOc1cc2c(C#N)c(N(CC)CC)nc(N)c2c(N)n1 | 19 | . | . | . | 30
CCOc1ccc(NC(=O)C(c2ccccn2)N(C(=O)CCl)c2ccc(OCC)cc2)cc1 (stereo not drawn) | -5 | 8 | 0.5 | 54* | 38
Cc1ccc(NC(=O)CCC(=O)OCC(=O)c2ccc(Oc3ccc([N+](=O)[O-])cc3)cc2)cc1C | -3 | -6 | 0.8 | 19 | -17
COc1ccc(C(=O)N(C)[C@H]2C[C@H]3c4[nH]c5ccccc5c4CCN3C(=O)[C@H]2CO)cc1 | . | . | . | . | 0
COc1ccc2nc(-n3c(O)c(C4=c5ccccc5=NC4=O)[nH]c3=S)sc2c1 | 26 | -15 | 0.5 | 52* | -13
Cc1ccc(NC(=O)CNC(=O)c2ccco2)cc1 | 2 | . | . | . | -13

From PubChem
